Reference: ChEMBL document CHEMBL3232972, “Synthesis and biological evaluation of some novel pyrido[1,2-a]pyrimidin-4-ones as antimalarial agents” (Eur J Med Chem, 2014)

Legend:
Plasmodium falciparum = assay: Antimalarial activity against erythrocytic stages of chloroquine-sensitive Plasmodium falciparum 3D7 infected in human O-positive erythrocytes after 48 hrs by SYBR Green-I fluorescence-based method; format: functional, organism-based; conditions: 3D7, 48 h
[1] = Selectivity index, ratio for IC50 for human HuH7 cells to IC50 for erythrocytic stages of chloroquine-sensitive Plasmodium falciparum 3D7; format: functional, Huh-7
[2] = Cytotoxicity against human HuH7 cells after 24 hrs by MTT assay; format: cell-based; conditions: Huh-7, 24 h
Procedure, shortened: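 Huh-7 cells in DMEM with 10% FBS and gentamicin, seeded at 10⁴ cells per well and left overnight. Compounds added for 24 h at 37 °C, 5% CO2, with 10% DMSO as positive control. MTT added for a further 3 h. Formazan dissolved in DMSO after centrifugation, read at 570 nm. IC50 from dose-response curves.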

IC50 (Plasmodium falciparum) [µM] | Compound | Ratio IC50 [1] | IC50 [2] [µM]
> 100 | O=C(NCc1cccc(C(F)(F)F)c1)Nc1cnc2ccc(Cl)cn2c1=O | – | –
> 100 | COc1ccc(CNC(=O)c2cnc3ccccn3c2=O)cc1 | – | –
> 100 | CCOC(=O)[C@H](Cc1ccccc1)NC(=O)Nc1cnc2ccccn2c1=O | – | –
> 100 | CC(C)C[C@H](NC(=O)Nc1cnc2ccccn2c1=O)C(N)=O | – | –
65 | O=C(NCc1cccc(C(F)(F)F)c1)c1cnc2ccccn2c1=O | >3 | > 200
> 100 | NC(=O)[C@H](Cc1ccccc1)NC(=O)Nc1cnc2ccccn2c1=O | – | –
70 | CC(C)N(Cc1ccccc1)C(=O)Nc1cnc2ccccn2c1=O | – | –
> 100 | O=C(NCc1ccccc1C(F)(F)F)c1cnc2ccccn2c1=O | – | –
37 | O=C(NCc1ccc(C(F)(F)F)cc1)c1cnc2ccccn2c1=O | >5.4 | > 200
100 | O=C(NCc1ccccc1C(F)(F)F)Nc1cnc2ccccn2c1=O | – | –
> 100 | O=C(NCCC(c1ccccc1)c1ccccc1)Nc1cnc2ccccn2c1=O | – | –
> 100 | O=C(c1cnc2ccccn2c1=O)N(Cc1ccccc1F)C1CC1 | – | –
70 | Cc1ccn2c(=O)c(C(=O)NCc3ccc(C(F)(F)F)cc3)cnc2c1 | >1.4 | > 100
> 100 | O=C(NC1CC1)c1cccnc1N1CCN(C(=O)Nc2cnc3ccccn3c2=O)CC1 | – | –
> 100 | O=C(NCc1ccccc1C(F)(F)F)Nc1cnc2ccc(Cl)cn2c1=O | – | –
> 100 | CC(C)N(Cc1ccccc1)C(=O)Nc1cnc2ccc(Cl)cn2c1=O | – | –
43 | O=C(NCc1cccc(F)c1)c1cnc2ccccn2c1=O | – | –
> 100 | COc1ccc(C(C)NC(=O)c2cnc3ccccn3c2=O)cc1 (configuration not stated) | – | –
> 100 | O=C(Nc1ncccc1OCc1ccccc1)Nc1cnc2ccccn2c1=O | – | –
33 | O=C(Nc1cnc2ccccn2c1=O)OCc1cccc(F)c1 | >3 | > 100
> 100 | Cc1noc(C)c1NC(=O)c1cnc2ccccn2c1=O | – | –

IC50 (Plasmodium falciparum) [µM] | Compound | Ratio IC50 [1] | IC50 [2] [µM]
> 100 | O=C(NCc1cccs1)Nc1cnc2ccc(Cl)cn2c1=O | – | –
> 100 | O=C(Nc1cnc2ccc(Cl)cn2c1=O)N1CCN(C(=O)c2ccco2)CC1 | – | –
> 100 | CC(C)C[C@@H](C#N)NC(=O)Nc1cnc2ccccn2c1=O | – | –
> 100 | COc1ccc(-c2ccc3ncc(C(=O)NCc4cccc(F)c4)c(=O)n3c2)cc1 | – | –
> 100 | O=C(Nc1cnc2ccccn2c1=O)OCc1ccc2c(c1)OCO2 | – | –
> 100 | CCCCCOc1cccnc1NC(=O)c1cnc2ccccn2c1=O | – | –
59 | O=C(NCc1ccc(F)cc1F)c1cnc2ccccn2c1=O | >3.3 | > 200
> 100 | O=C(Nc1cnc2ccc(Cl)cn2c1=O)OCc1ccccn1 | – | –
> 100 | O=C(NCc1ccc(C(F)(F)F)cc1)Nc1cnc2ccc(Cl)cn2c1=O | – | –
> 100 | O=C(NC1CCN(Cc2ccccc2)CC1)c1cnc2ccccn2c1=O | – | –
> 100 | O=C(NCCN1CCOCC1)c1cnc2ccccn2c1=O | – | –
> 100 | COc1ccc(-c2ccc3ncc(C(=O)NCc4ccc(C(F)(F)F)cc4)c(=O)n3c2)cc1 | – | –
> 100 | N#C[C@H](Cc1ccccc1)NC(=O)Nc1cnc2ccccn2c1=O | – | –
100 | O=C(Nc1ncccc1OCc1ccccc1)c1cnc2ccccn2c1=O | – | –
100 | COc1ccc(-c2ccc3ncc(C(=O)NCC4CCCO4)c(=O)n3c2)cc1 (configuration not stated) | – | –
> 100 | O=C(NCc1ccc(C(F)(F)F)cc1)Nc1cnc2ccccn2c1=O | – | –
> 100 | O=C(Nc1cnc2ccc(Cl)cn2c1=O)OCc1cccnc1 | – | –
> 100 | COCCNC(=O)Nc1cnc2ccc(Cl)cn2c1=O | – | –
> 100 | Cc1ccn2c(=O)c(NC(=O)N(Cc3ccccc3)C(C)C)cnc2c1 | – | –
> 100 | CC(C)(C)OC(=O)N1CCN(C(=O)Nc2cnc3ccc(Cl)cn3c2=O)CC1 | – | –
> 100 | O=C(Nc1cnc2ccc(Cl)cn2c1=O)OCc1cccc(F)c1 | – | –
